# Tests used:
# [1] = 1-octanol/buffer distribution co-efficient, log D of compound at pH 7.4 at 298 K after 24 hrs by shake flask method; format: physicochemical
# Outline: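 Shake flask. Buffer (pH 7.4) and 1-octanol were pre-saturated by vigorous mixing for 24 h at 298 K (±0.1 K) and then allowed to separate. Compound was dissolved in the buffer-saturated octanol as stock, then mixed with the octanol-saturated buffer for 24 h at 298 K. Both phases were quantified by UV spectrophotometry against calibration curves. D = Coct/Cbuf.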
# [2] = 1-octanol/buffer partition co-efficient of compound in neutral form at pH 7.4 at 298 K after 24 hrs by shake flask method; format: physicochemical; details: pH 7.4, 24 h
# Rattus norvegicus = species on record: Rattus norvegicus; test: Modulation of glutamate receptor in synaptosomes of rat brain cortex assessed as change in glutamate-induced 45Ca2+ uptake (K43/21) after 5 mins by liquid scintillation counting method; format: subcellular; set-up: concentration or dose not given beside the values
# Outline: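 Cortical synaptosomes (P2 fraction) from 9–10-day-old rats suspended in HEPES buffer pH 7.4 (NaCl, KCl, glucose; protein 1.5–2 mg mL−1), final Ca2+ 1.25 mM. 45Ca2+ uptake stimulated with 200 μM glutamate, 5 min at […]; stopped by GF/B filtration and three cold-buffer washes; beta counting. Uptake = stimulated minus unstimulated label, % of control; triplicate.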
# [3] = 1-hexane/buffer partition co-efficient of compound in neutral form at pH 7.4 at 298 K after 24 hrs by shake flask method; format: physicochemical; details: pH 7.4, 24 h
# [4] = Thermodynamic solubility of compound in buffer at 298 +/- 0.1 K after 24 hrs by shake flask method; format: physicochemical; details: read-out: Therm_solubility
# Outline: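 Shake flask at 298 K (±0.1 K). Phosphate buffer pH 7.4 (I = 0.15 mol L−1) was stirred with solid for 24 h, an equilibration time chosen from kinetic plateau experiments. Aliquot was centrifuged 5 min at 298 K, then isothermally filtered (0.45 μm) and diluted. Concentration was read by UV spectrophotometry (200–400 nm). Value is the mean of at least three replicates.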
# [5] = Permeability of compound at 5 mM using lipid layer at pH 7.4 at 298 K by spectrophotometric method; format: ADME; details: not told
# [6] = Permeability of compound at 5 mM using support layer at pH 7.4 at 298 K by spectrophotometric method; format: ADME; details: not told
# Outline: (§1)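 Franz diffusion cell at 298 K (±0.1 K). The donor (lower) chamber held 8 ml of drug solution, approximately 5 mM, in phosphate buffer saline (74 mM phosphate, pH 7.3–7.4, 280–290 mOsm with NaCl). The acceptor chamber held 1.5 ml buffer. Barrier was Permeapad or the support layer alone, without phospholipids. Cumulative permeated moles per barrier area were plotted against time in seconds. Replicates were at least triplicate, and Papp is the mean of the replicates.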
# [7] = Apparent permeability of compound at 5 mM using permeapad barrier at pH 7.4 at 298 K by spectrophotometric method; format: ADME; details: not told; outline: as §1
# [8] = 1-hexane/buffer distribution co-efficient, log D of compound at pH 7.4 at 298 K after 24 hrs by shake flask method; format: physicochemical; details: pH 7.4, 24 h
Structure (SMILES),logD at 24 h [1],K [2],Activity (Rattus norvegicus) [%],K [3],solubility thermodynamic at 24 h [4] [mM],Papp at 5000 µM [5] [×10⁻⁶ cm/s],Papp at 5000 µM [6] [×10⁻⁶ cm/s],Papp at 5000 µM [7] [×10⁻⁶ cm/s],logD [8]
CC(O)Cc1nsc(Nc2ccc(Cl)cc2)n1 (configuration not stated),2.58,380,89,0.46,0.484,–,–,–,–
CC(Cc1nsc(Nc2ccc(F)cc2)n1)NC1CC(C)(C)NC(C)(C)C1 (configuration not stated),0.881,5.06 ×10⁴ No_unit,112,158,18.2,18.6,16.3,8.7,–
Cc1cc(Nc2nc(CC(C)NC3CC(C)(C)NC(C)(C)C3)ns2)no1 (configuration not stated),-0.426,–,108,258.6,14.1,3.7,31.7,3.4,–
CC(O)Cc1nsc(Nc2ccc(F)cc2)n1 (configuration not stated),2.5,316,88,0.32,3.4,–,–,–,–
CC(Cc1nsc(Nc2ccc(Cl)c(Cl)c2)n1)NC1CC(C)(C)NC(C)(C)C1 (configuration not stated),1.1,–,305,72.3,7.45,26.1,15.7,9.8,–
CC(Cc1nsc(Nc2ccc(F)c(Cl)c2)n1)NC1CC(C)(C)NC(C)(C)C1 (configuration not stated),0.699,3.25 ×10⁴ No_unit,189,42,9.24,30.9,25.4,13.9,–
CC(O)Cc1nsc(Nc2ccc(F)c(Cl)c2)n1 (configuration not stated),2.35,226,75,0.16,–,–,–,–,–
Cc1ccc(Cl)cc1Nc1nc(CC(C)NC2CC(C)(C)NC(C)(C)C2)ns1 (configuration not stated),0.839,4.56 ×10⁴ No_unit,177,112.8,4.86,26.9,30.8,14.4,–
Cc1ccc(Nc2nc(CC(C)O)ns2)cc1 (configuration not stated),2.65,445,85,0.31,2.19,–,–,–,–
CC(Cc1nsc(NC2CC2)n1)NC1CC(C)(C)NC(C)(C)C1 (configuration not stated),0.0828,3.19 ×10³ No_unit,86,655.5,310,6.8,27.6,5.4,–
Cc1ccc(Nc2nc(CC(C)NC3CC(C)(C)NC(C)(C)C3)ns2)cc1Cl (configuration not stated),1.04,7.31 ×10⁴ No_unit,214,20.6,5.57,39.5,20.6,13.5,0.0031
CC(Cc1nsc(Nc2ccc(Br)cc2)n1)NC1CC(C)(C)NC(C)(C)C1 (configuration not stated),0.31,1.36 ×10⁴ No_unit,82,85,3.49,9.5,25.8,6.5,–
Cc1ccc(Nc2nc(CC(C)NC3CC(C)(C)NC(C)(C)C3)ns2)cc1 (configuration not stated),0.82,4.44 ×10⁴ No_unit,128,89.3,8.37,22.8,26.3,12.2,–
CSc1cccc(Nc2nc(CC(C)O)ns2)c1 (configuration not stated),1.97,94,86.7,0.48,–,–,–,–,–
Cc1ccc(Nc2nc(CC(C)O)ns2)cc1Cl (configuration not stated),3.02,1.038 ×10³ No_unit,87,1.68,0.483,–,–,–,–
CSc1cccc(Nc2nc(CC(C)NC3CC(C)(C)NC(C)(C)C3)ns2)c1 (configuration not stated),0.643,2.92 ×10⁴ No_unit,117,92.9,12,18.2,22.8,10.1,–
CC(Cc1nsc(Nc2ccc(Cl)cc2)n1)NC1CC(C)(C)NC(C)(C)C1 (configuration not stated),0.262,1.22 ×10⁴ No_unit,172,73,3.72,14.1,21.9,8.6,–
COc1ccc(Nc2nc(CC(C)O)ns2)cc1 (configuration not stated),2.31,205,108,0.58,3.04,–,–,–,–
Cc1cc(Nc2nc(CC(C)O)ns2)no1 (configuration not stated),1.65,45,109,0.18,–,–,–,–,–
CC(O)Cc1nsc(Nc2ccc(Cl)c(Cl)c2)n1 (configuration not stated),2.79,610,51,0.17,–,–,–,–,–
Cc1ccc(Cl)cc1Nc1nc(CC(C)O)ns1 (configuration not stated),3.02,–,88,0.56,0.445,–,–,–,–
